Screening results from PubChem.
TRPC4 act = activators of mouse TRPC4 channel. Q9QUQ5. HEK293 TRPC4beta/mu-opioid, Fluo4 calcium fluorescence; active compounds read high. actives 0.49% (n = 310,000). B-score at 10 µM;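 active = B-score above 5 SD of library B-scores, and initial fluorescence ratio not above library mean plus 5 SD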;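 note: positive B-score marks a calcium rise read as TRPC4 activation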
Target sequence (Q9QUQ5 whole entry, looked up): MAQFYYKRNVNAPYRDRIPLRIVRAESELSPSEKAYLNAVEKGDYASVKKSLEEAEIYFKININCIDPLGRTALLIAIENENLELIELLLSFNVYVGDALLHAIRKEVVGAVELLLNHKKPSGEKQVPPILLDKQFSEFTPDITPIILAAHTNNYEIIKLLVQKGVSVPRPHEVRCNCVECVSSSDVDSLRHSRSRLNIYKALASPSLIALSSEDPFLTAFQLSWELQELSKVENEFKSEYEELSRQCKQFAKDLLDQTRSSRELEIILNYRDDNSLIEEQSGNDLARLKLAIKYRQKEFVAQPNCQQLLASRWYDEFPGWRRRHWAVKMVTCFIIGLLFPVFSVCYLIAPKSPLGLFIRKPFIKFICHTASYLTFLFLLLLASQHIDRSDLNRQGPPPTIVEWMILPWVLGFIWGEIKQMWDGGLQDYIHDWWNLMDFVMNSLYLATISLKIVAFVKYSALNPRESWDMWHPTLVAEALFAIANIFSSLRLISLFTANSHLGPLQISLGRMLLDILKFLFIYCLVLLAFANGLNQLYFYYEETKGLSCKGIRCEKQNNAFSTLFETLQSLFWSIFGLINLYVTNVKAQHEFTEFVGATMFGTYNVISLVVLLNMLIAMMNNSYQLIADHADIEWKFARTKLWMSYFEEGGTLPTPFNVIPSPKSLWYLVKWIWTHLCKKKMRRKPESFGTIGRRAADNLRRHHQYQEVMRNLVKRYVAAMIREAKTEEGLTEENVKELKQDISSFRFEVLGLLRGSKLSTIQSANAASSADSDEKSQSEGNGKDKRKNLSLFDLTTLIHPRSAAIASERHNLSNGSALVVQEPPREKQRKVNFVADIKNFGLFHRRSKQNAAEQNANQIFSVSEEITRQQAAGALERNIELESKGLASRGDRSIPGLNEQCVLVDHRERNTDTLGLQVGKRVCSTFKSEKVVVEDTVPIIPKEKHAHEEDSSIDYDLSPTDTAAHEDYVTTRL
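Incubation: 45 min room-temperature Fluo4 loading, 110 s read / System: HEK293 cells stably co-expressing mouse TRPC4beta and mu-opioid receptor / Signal: Fluo4 fluorescence, kinetic / Control set: buffer (low) and maximal DAMGO (high) / Measure: integrated baseline-normalised fluorescence ratio, converted to per-well B score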
TRPC6 act = activates the mouse TRPC6 cation channel; Q61143; HEK293-TRPC6 membrane potential dye fluorescence; active compounds read high; B-score at 10 µM; actives 0.13% (n = 310,000); AID 2550;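 active = B-score of the integrated fluorescence ratio above library mean plus 3 SD, and starting fluorescence ratio within library mean plus 5 SD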;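 note: higher score means more depolarization so channel activation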
TRPC4 PAM = TRPC4 (mouse) allosteric potentiation. Q9QUQ5. HEK293 TRPC4beta/mu-opioid, DAMGO EC20, Fluo-4 Ca2+ flux; active compounds read high. B-score at 10 µM. actives 0.42% (n = 310,000). AID 2227;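 active = B-score of calcium response area above 5 SD of library B-scores, with initial fluorescence ratio within 5 SD of library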
TRPC6 inh = mouse TRPC6 channel inhibition. Q61143. HEK293-TRPC6, membrane potential dye, ACh-evoked depolarization; active compounds read low. B-score at 10 µM. actives 1.1% (n = 310,000);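 active = B-score under library mean minus 3 SD, initial fluorescence not abnormally high, positive integrated signal ratio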;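 note: B-score derived from integrated fluorescence ratio over the kinetic read; more negative B-score means stronger inhibition of depolarization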
TRPC4 block = blocks the mouse TRPC4 cation channel; AID 2247; actives 0.39% (n = 300,000); B-score at 10 µM; HEK293 TRPC4beta/mu-opioid, DAMGO-evoked Fluo4 calcium flux; active compounds read low;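 active = B-score over 3 SD under the library average, no early fluorescence shift, positive overall ratio signal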
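Material: HEK293 cells with stable TRPC4beta plus mu-opioid receptor expression; probe or stimulus: DAMGO in two steps, submaximal then maximal; technique: Fluo4 calcium fluorescence by kinetic imaging, 5 s 1 Hz baseline; measure: integrated fluorescence ratio relative to baseline, converted to per-well B score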
TRPC4 sel inh 2 = second selectivity test of TRPC6 inhibitors: effect on mouse TRPC4; shares compounds with TRPC6 inh; actives 42% (n = 920); AID 2776; HEK293 TRPC4/MOR, membrane potential dye fluorescence; channel activated by saturating DAMGO dose; inhibition, % at 10 µM;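 active = compounds whose fluorescence signal differed from control wells by over 3 SD, either direction, in both duplicate plates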
TRPC4 spec = mouse TRPC4 off-target activity of TRPC6 inhibitors; activity change, negative = inhibition, % at 10 µM; shares compounds with TRPC6 inh; HEK293 TRPC4/mu-opioid, membrane potential fluorescence; actives 61% (n = 920);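 active = rise or fall in signal beyond 3 SD of buffer-only wells in both replicate plates, either sign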;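 note: integrated kinetic ratio of fluorescence range over baseline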
HEK293 MPD ctr 2-1 = parental HEK293 nonspecific activity of TRPC6 inhibitors, second screen | signal change vs control, % at 10 µM | AID 2779 | actives 31% (n = 920) | shares compounds with TRPC6 inh | parental HEK293 membrane potential dye fluorescence; maximal acetylcholine challenge after compound addition;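 active = membrane potential signal moving either way by over 3 SD of the maximum-effect control, in both duplicate plates, meaning non-specific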
HEK293 MPD ctr-1 = counter-screen for TRPC6 inhibitors: effect in parental HEK293 cells; membrane potential signal change, % at 10 µM; parental HEK293 membrane potential dye fluorescence; AID 2780; shares compounds with TRPC6 inh; actives 60% (n = 920);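 active = membrane potential signal shifting up or down by more than 3 SD of buffer-only wells, on both duplicate plates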
HEK293 MPD ctr-2 = parental HEK293 nonspecific activity of TRPC6 modulators; shares compounds with TRPC6 inh; membrane potential dye fluorescence; membrane potential signal change, % at 10 µM; actives 51% (n = 2,400);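 active = membrane potential signal moves up or down beyond 5 SD from buffer-only wells, on both duplicate plates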
HEK293 MPD ctr 2-2 = parental HEK293 nonspecific activity of TRPC6 modulators, second screen. membrane potential dye fluorescence; after compound, maximal acetylcholine stimulation. inhibition, % at 10 µM. shares compounds with TRPC6 inh. actives 14% (n = 2,400);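 active = membrane potential signal drops by more than 5 SD from the mean control signal, in both duplicate plates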
TRPC4/MOR mod = tests whether TRPC6 modulators also affect mouse TRPC4. shares compounds with TRPC6 inh. HEK293 TRPC4/mu-opioid, membrane potential fluorescence. percent change from control (negative = decrease, positive = increase), % at 10 µM. actives 69% (n = 2,400);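 active = membrane potential signal moved up or down beyond 5 SD of buffer control wells, in both duplicate plates, actives on both sides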
TRPC4 ctr inh 2 = second selectivity test of TRPC6 modulators against mouse TRPC4. shares compounds with TRPC6 inh. HEK293 TRPC4/mu-opioid, membrane potential dye fluorescence; stimulated with maximal-effect DAMGO. inhibition, % at 10 µM. actives 55% (n = 2,400). AID 488928;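 active = drop in membrane potential signal beyond 5 SD of the control wells in both duplicate plates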;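 note: TRPC4 counter screen for TRPC6 hits run under conditions tuned for TRPC6 not TRPC4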
TRPC6 inh conf = confirmation of mouse TRPC6 inhibitors | shares compounds with TRPC6 inh | HEK293-TRPC6, membrane potential dye, ACh-evoked depolarization | inhibition, % at 10 µM | actives 43% (n = 3,300) | AID 488960;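 active = fluorescence ratio falls more than 5 SD below the full-stimulation control mean, in both duplicate runs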;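 note: integrated fluorescence ratio of peak minus minimum over baseline after agonist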
TRPC6 act conf = confirmation of mouse TRPC6 activators. shares compounds with TRPC6 inh. HEK293-TRPC6 membrane potential dye fluorescence, FDSS. activation, % at 10 µM. actives 11% (n = 2,800). AID 488961;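 active = ratio signal rise beyond 5 SD above unstimulated control wells' mean, seen in both duplicate runs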
Numbers stand for hits; - = inactive; . = no result given; + = active, no number. The list is not random: actives were taken first. Their share in the collection is about 2.3%.

SMILES | TRPC4 act | TRPC6 act | TRPC4 PAM | TRPC6 inh | TRPC4 block | HEK293 MPD ctr-2 | HEK293 MPD ctr 2-2 | TRPC4/MOR mod | TRPC4 ctr inh 2 | TRPC6 inh conf | TRPC6 act conf | others
CN(c1ccccc1)P(=O)(N(C)c1ccccc1)N(C)c1ccccc1 | - | - | - | -9.51 | - | . | . | . | . | 66.2% | . | TRPC4 sel inh 2=-;TRPC4 spec=28.9%;HEK293 MPD ctr 2-1=-;HEK293 MPD ctr-1=14.8%
C[N+]1(CC#CC(O)(c2ccccc2)c2ccccc2)CCCC1 | - | - | - | -7.3 | - | . | . | . | . | 91% | - | TRPC4 sel inh 2=-;TRPC4 spec=-;HEK293 MPD ctr 2-1=-27%;HEK293 MPD ctr-1=-
c1ccc2c(N3CCOCC3)c3c(nc2c1)CCC3 | - | - | - | -5.32 | - | -283.0% | - | -40.5% | 48.0% | - | -
COc1ccc(Cl)cc1NC(=O)CCN1CCN(c2ccccc2C)CC1 | - | - | - | - | - | . | . | . | . | . | .
NC(=O)c1nsc(C(=O)N(c2ccc(F)cc2)C(C(=O)NCC2CCCO2)c2ccc3ncccc3c2)c1N (stereo unspecified) | - | - | - | - | - | . | . | . | . | . | .
O=C(O)c1ccc(-c2ccc(/C=N/Nc3ccc([N+](=O)[O-])cc3)o2)cc1 | 121 | 43.4 | 19 | - | - | + | - | 310.0% | - | - | 484.0%
Cc1nc2cc(C(F)(F)F)ccc2n1C1CCN(CC(=O)N2CCOCC2)CC1 | - | - | - | -5.21 | - | - | - | - | - | - | -
CCOC1=C/C(=C/c2c(N)n3nc(-c4ccccc4)sc3nc2=O)C=CC1=O | - | 13.2 | - | -5.26 | - | 427.5% | 140.0% | 52.0% | - | - | 73.0%
CCn1c2ccccc2c2nnc(SCCN3CCCCC3)nc21 | - | - | - | - | - | . | . | . | . | . | .
O=C(O)CC1(CC(=O)N2CCC(C(=O)O)CC2)CCCC1 | - | - | - | - | - | . | . | . | . | . | .
Cc1ccc(C(OCC(C)(C)C[N+](C)(C)C)c2ccccc2)cc1 (stereo unspecified) | - | - | - | -8.1 | - | . | . | . | . | - | - | TRPC4 sel inh 2=-;TRPC4 spec=-;HEK293 MPD ctr 2-1=19%;HEK293 MPD ctr-1=-
CCOC(=O)c1cnc2c(ccc3ccccc32)c1NCCN(C)C | - | - | - | -6.8 | - | . | . | . | . | - | - | TRPC4 sel inh 2=74%;TRPC4 spec=-14%;HEK293 MPD ctr 2-1=-;HEK293 MPD ctr-1=-232%
CN(C)S(=O)(=O)c1cccc(COc2ncnc3c(Cl)cc(Cl)cc23)c1 | - | - | - | - | - | . | . | . | . | . | .
Cc1ccc(SCc2cc(=O)n3ccsc3n2)c(C)c1 | - | - | - | - | - | . | . | . | . | . | .
CCN(CC)S(=O)(=O)c1ccc2c(c1)c(=O)c(C(=O)NCCN(C)CCc1ccccc1)cn2C | - | - | - | -5.4 | - | -64% | - | -17% | 63% | - | -
O=C(O)c1ccccc1-c1csc(-c2ccccc2)n1 | - | - | - | - | - | . | . | . | . | . | .
Cc1cccn2c(CNC3CCCc4ccccc43)c(C(=O)N3CCCCC3)nc12 (stereo unspecified) | - | - | - | -8 | - | 420% | 75% | 92% | 55% | 74% | .
CC(C)[N+](C)(C)CC#CC(O)(c1ccccc1)c1ccccc1 | - | - | - | -9.2 | - | . | . | . | . | 85% | - | TRPC4 sel inh 2=-;TRPC4 spec=-;HEK293 MPD ctr 2-1=25%;HEK293 MPD ctr-1=-
CCCCN(CCCNC(=O)c1ccc(CS(=O)(=O)c2c(Cl)cccc2Cl)o1)Cc1ccccc1 | - | - | - | - | - | . | . | . | . | . | .
CN(Cc1ccccc1)S(=O)(=O)c1ccc2c(c1)CCC(=O)N2 | - | - | - | - | - | . | . | . | . | . | .
Cc1cc(N2CCCCC2)nc2ccc(NC(=O)CCC(=O)NCCC(C)C)cc12 | - | - | - | -8 | - | . | . | . | . | - | - | TRPC4 sel inh 2=-;TRPC4 spec=-16%;HEK293 MPD ctr 2-1=224%;HEK293 MPD ctr-1=-228%
Cc1ccc(S(=O)(=O)NNc2nc3ccccc3nc2C(F)(F)F)cc1 | - | - | - | -7 | - | . | . | . | . | - | - | TRPC4 sel inh 2=-;TRPC4 spec=-;HEK293 MPD ctr 2-1=-;HEK293 MPD ctr-1=-
Cc1cccc(C)c1OCCNC(=O)c1ccc2ccccc2n1 | - | 12 | - | -13 | - | 150% | - | - | 44% | 91% | 78%
COc1cccc2c(Cl)c(CC=C(Cl)Cl)c(C)nc12 | - | - | - | - | - | . | . | . | . | . | .
CN(C)CCCN(C(=O)c1cccs1)c1nc2cc3c(cc2s1)OCO3 | - | - | - | -9.7 | -8 | - | - | -19.0% | 64.5% | 42.0% | -
SMILES | TRPC4 act | TRPC6 act | TRPC4 PAM | TRPC6 inh | TRPC4 block | HEK293 MPD ctr-2 | HEK293 MPD ctr 2-2 | TRPC4/MOR mod | TRPC4 ctr inh 2 | TRPC6 inh conf | TRPC6 act conf | others
COCCNc1cc(C)nc2cc(-c3ccc(C)cc3)nn12 | - | - | - | - | - | . | . | . | . | . | .
CC(C)(C)NS(=O)(=O)c1cc(C(=O)Nc2sccc2C#N)ccc1Cl | - | - | - | - | - | . | . | . | . | . | .
COC(=O)N1CCN(c2ccc(C)c(C)c2)CC1 | - | - | - | - | - | . | . | . | . | . | .
N[C@@H](CO)c1nnc([C@H](Cc2ccc(O)cc2)NC(=O)C2CCNCC2)o1 | - | - | - | - | - | . | . | . | . | . | .
CCCCOc1ccc(C(=O)OC2CC(C)N(C)CC2C)cc1 (stereo unspecified) | - | 15 | - | - | - | 253% | - | 50% | 48% | - | 120%
COc1cc2c(cc1OC)C(C)N(C(=O)c1ccc(Cl)c(S(=O)(=O)N3CCCCC3)c1)CC2 (stereo unspecified) | - | - | - | - | - | . | . | . | . | . | .
N#Cc1ccccc1OCCCN1CCC(Cc2ccccc2)CC1 | - | - | - | - | - | . | . | . | . | . | .
Cc1ccc(S(=O)(=O)N2CCN(C(=O)c3cccc(-n4cccc4)c3)CC2)cc1 | - | 13.7 | - | -13.4 | - | - | - | - | - | - | -
